The target of assay [1] is T1, 5-hydroxytryptamine receptor 1A (Rattus norvegicus, UniProt P19327).
T1 sequence (P19327 whole entry): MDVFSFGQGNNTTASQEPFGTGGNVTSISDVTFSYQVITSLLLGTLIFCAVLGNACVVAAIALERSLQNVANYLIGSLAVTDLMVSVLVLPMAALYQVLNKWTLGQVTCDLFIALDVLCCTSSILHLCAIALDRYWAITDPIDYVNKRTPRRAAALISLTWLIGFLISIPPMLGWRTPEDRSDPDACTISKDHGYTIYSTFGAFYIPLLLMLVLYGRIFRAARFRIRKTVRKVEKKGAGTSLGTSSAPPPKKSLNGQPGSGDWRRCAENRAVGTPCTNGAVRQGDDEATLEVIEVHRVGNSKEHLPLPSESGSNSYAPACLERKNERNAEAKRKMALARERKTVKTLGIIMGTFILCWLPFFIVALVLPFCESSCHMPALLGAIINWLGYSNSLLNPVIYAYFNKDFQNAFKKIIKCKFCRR
Nature of the assay: In vitro inhibition of [3H]8-OH-DPAT binding to rat 5-HT 1a receptors. In short, it runs like this: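 Rat hippocampal membranes labelled with [3H]-8-OH-DPAT by standard binding methods, in competition with eight to nine test concentrations. Specific binding was over 80% of total. IC50 derived from inhibition of specific radioligand binding by LIGAND analysis.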

Assay [2] concerns the target T2, Adrenergic receptor alpha-1 (Rattus norvegicus, UniProt P15823+P23944+P43140).
T2 sequence (P15823 whole entry): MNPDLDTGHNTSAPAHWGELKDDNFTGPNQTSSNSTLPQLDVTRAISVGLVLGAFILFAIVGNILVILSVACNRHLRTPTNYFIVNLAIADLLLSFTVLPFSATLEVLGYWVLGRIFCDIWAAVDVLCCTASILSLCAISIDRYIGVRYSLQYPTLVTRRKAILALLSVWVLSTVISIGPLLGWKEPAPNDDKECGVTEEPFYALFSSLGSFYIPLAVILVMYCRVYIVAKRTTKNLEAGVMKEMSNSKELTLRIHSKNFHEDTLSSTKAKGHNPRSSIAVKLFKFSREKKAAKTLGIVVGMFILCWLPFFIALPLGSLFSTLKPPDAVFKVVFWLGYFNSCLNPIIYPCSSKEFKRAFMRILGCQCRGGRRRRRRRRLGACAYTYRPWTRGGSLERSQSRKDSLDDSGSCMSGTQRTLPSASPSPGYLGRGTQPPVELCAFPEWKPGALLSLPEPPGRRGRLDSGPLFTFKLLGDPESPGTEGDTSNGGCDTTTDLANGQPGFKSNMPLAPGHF
T2 sequence (P23944 whole entry): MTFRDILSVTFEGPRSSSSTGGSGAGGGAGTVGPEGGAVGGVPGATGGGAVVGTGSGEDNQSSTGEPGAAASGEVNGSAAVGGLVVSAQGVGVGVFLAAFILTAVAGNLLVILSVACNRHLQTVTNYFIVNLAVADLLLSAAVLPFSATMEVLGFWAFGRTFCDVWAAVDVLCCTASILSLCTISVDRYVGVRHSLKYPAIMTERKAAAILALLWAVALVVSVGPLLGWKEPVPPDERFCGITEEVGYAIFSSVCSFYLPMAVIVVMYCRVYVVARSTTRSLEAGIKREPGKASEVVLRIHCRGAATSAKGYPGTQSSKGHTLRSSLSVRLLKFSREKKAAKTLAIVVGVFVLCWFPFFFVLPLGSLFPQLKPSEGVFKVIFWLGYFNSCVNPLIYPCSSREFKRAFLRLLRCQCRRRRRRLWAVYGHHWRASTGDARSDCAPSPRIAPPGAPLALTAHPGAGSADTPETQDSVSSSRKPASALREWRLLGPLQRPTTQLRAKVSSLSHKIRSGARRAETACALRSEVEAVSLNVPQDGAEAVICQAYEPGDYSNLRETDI
T2 sequence (P43140 whole entry): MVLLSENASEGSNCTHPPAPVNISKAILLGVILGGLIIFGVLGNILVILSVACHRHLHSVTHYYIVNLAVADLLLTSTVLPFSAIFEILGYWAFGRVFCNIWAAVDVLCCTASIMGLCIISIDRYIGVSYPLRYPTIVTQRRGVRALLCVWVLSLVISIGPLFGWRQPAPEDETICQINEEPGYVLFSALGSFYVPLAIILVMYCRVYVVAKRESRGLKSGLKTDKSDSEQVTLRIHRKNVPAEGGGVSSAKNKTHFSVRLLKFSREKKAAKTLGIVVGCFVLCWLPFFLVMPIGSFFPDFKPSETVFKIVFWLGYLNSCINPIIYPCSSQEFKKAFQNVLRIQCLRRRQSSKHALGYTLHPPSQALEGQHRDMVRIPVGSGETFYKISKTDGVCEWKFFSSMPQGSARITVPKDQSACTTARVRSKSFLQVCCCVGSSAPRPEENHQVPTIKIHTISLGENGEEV
Briefly: In vitro inhibition of [3H]prazosin binding to rat alpha-1 adrenergic receptors. It counts as protein assay. In short, it runs like this: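 [3H]Prazosin displacement in rat brain cortex membranes, standard binding procedure, with eight to nine concentrations of each hydrochloride salt. Specific binding was above 80% of total. LIGAND program used to obtain IC50 from inhibition of specific binding.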

The target in another assay is D(2) dopamine receptor (Rattus norvegicus, UniProt P61169). Nature of the assay: In vitro inhibition of [3H]spiroperidol binding to rat Dopamine D2 receptors.
D(2) dopamine receptor, sequence (P61169 whole entry): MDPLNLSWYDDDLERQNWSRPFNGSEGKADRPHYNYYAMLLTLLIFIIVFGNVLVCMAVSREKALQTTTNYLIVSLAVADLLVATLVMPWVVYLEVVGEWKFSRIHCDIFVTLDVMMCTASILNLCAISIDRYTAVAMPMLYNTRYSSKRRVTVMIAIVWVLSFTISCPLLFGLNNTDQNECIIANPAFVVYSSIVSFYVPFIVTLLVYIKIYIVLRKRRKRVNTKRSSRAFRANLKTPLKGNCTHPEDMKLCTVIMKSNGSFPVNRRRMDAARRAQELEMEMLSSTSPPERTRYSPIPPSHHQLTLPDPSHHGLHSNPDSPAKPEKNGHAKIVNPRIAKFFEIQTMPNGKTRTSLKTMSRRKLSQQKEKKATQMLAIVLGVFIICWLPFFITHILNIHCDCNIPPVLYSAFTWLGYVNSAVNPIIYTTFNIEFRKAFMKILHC
Assay [3] in a line: Selectivity for D2 receptor compared to 5-HT1A receptor.
Assay [4] in a line: Selectivity for alpha-1 receptor compared to 5-HT1A receptor.

For `COc1cccc2c1CCC[C@H]2CCCN1CCN(c2ccccn2)CC1`, the IC50 – broadly, the concentration at which inhibition is half-maximal – in assay [1] came to 2.3 nM; in assay [2], 580 nM; at D(2) dopamine receptor it was 600 nM. Further, the values for the Selectivity in assay [3] and in assay [4] were 261 and 252, respectively.
Consider `COc1ccccc1N1CCN(CCC[C@H]2CCCc3c(OC)cccc32)CC1`, for which the IC50 in assay [1] was 1.6 nM; in assay [2], 0.8 nM.
As for `COc1cccc2c1CCC[C@@H]2CCCN1CCN(c2ccccc2)CC1`, the figures for the IC50 (in assay [1]; in assay [2]; at D(2) dopamine receptor) were 4.3 nM, 61 nM and 880 nM, respectively. In addition, the Selectivity in assay [3] was 205; in assay [4], 14.
`COc1ccccc1N1CCN(CCC(=O)N[C@H]2CCCc3c(OC)cccc32)CC1`: the values for the IC50 (in assay [2]; on D(2) dopamine receptor) were 240 nM and 2600 nM, respectively.
Consider `COc1ccccc1N1CCN(CCCN[C@@H]2CCCc3c(OC)cccc32)CC1`, for which the IC50 in assay [1] came out at 7 nM; in assay [2] it was 1700 nM; at D(2) dopamine receptor, 1900 nM. Also, the values for the Selectivity in assay [3] and in assay [4] were 271 and 243, respectively.
The corresponding values for `COc1cccc2c1CCC[C@@H]2CCCN1CCN(c2ccccn2)CC1` are 4.5 nM, 85 nM, 880 nM, 196 and 19.
With `COc1ccccc1N1CCN(CCC(=O)N[C@@H]2CCCc3c(OC)cccc32)CC1`, the IC50 came to 770 nM in assay [2] and 870 nM on D(2) dopamine receptor.
Regarding `COc1cccc2c1CCCC2CCCN1CCN(c2ccccc2)CC1` (configuration not stated), the Selectivity is 220 in assay [3] and 86 in assay [4].
`COc1ccccc1N1CCN(CCCN[C@H]2CCCc3c(OC)cccc32)CC1`: the IC50 in assay [1] amounted to 34 nM; in assay [2], 649 nM; on D(2) dopamine receptor it was 2300 nM. The Selectivity in assay [3] amounted to 68; in assay [4] it was 19.
For `COc1cccc2c1CCC[C@H]2CCCN1CCN(c2ccccc2)CC1`, in that order: 2.4 nM, 950 nM, 610 nM, 254 and 396.
Turning to `NCCCC1(CCCN)CCc2cccc(O)c2C1`, the IC50 in assay [1] came out at 2.5 nM.
Take `COc1ccccc1N1CCN(CCN[C@@H]2CCCc3c(OC)cccc32)CC1`: the IC50 in assay [1] is 10 nM; in assay [2], 1000 nM; on D(2) dopamine receptor, 3200 nM. Also, the values for the Selectivity in assay [3] and in assay [4] were 320 and 100, respectively.
With `COc1ccccc1N1CCN(CCCNC2CCCc3c(OC)cccc32)CC1` (configuration not stated), the Selectivity in assay [3] is 106; in assay [4] it was 88.
Consider `COc1ccccc1N1CCN(CCNC2CCCc3c(OC)cccc32)CC1` (configuration not stated), for which the Selectivity in assay [3] is 49; in assay [4] it was 29.
As for `COc1ccccc1N1CCN(CCC[C@@H]2CCCc3c(OC)cccc32)CC1`, the 50% inhibitory concentration (IC50) stood at 1.3 nM in assay [1] and 33 nM in assay [2].
On to `COc1ccccc1N1CCN(CCN[C@H]2CCCc3c(OC)cccc32)CC1`, for which the IC50 stood at 7 nM in assay [1], 228 nM in assay [2] and 650 nM at D(2) dopamine receptor. Besides, the Selectivity was determined as 93 in assay [3] and 33 in assay [4].
For `COc1cccc2c1CCCC2CCCN1CCN(c2ccccn2)CC1` (configuration not stated), the Selectivity in assay [3] came out at 259; in assay [4], 122.
